Measured values reported in ChEMBL document CHEMBL2010757, “Cholinestrase inhibitory effects of geranylated flavonoids from Paulownia tomentosa fruits” (Bioorg Med Chem, 2012).

What was measured:
Butyrylcholinesterase [1] = target: T1, Butyrylcholinesterase (Equus caballus, UniProt Q9N1N9); assay: Inhibition of equine BChE assessed as butyrylthiocholine iodide hydrolysis after 10 mins preincubation by spectrophotometry
Method in brief: (§1)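 Equine serum BChE (0.05 U/mL) mixed with sample in 100 mM sodium phosphate pH 8.0, held 10 min at room temperature; started with DTNB (3.3 mM) and butyrylthiocholine iodide (1 mM). 5-Thio-2-nitrobenzoate read at 412 nm, triplicate. IC50 as concentration giving 50% inhibition; kinetics by Lineweaver–Burk plots at rising substrate and inhibitor levels, Ki from Dixon plot.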

Acetylcholinesterase [2] = target: T2, Acetylcholinesterase (Homo sapiens, UniProt P22303); assay: Inhibition of human erythrocyte AChE assessed as acetylthiocholine iodide hydrolysis after 10 mins preincubation by spectrophotometry
T2 sequence (P22303 whole entry): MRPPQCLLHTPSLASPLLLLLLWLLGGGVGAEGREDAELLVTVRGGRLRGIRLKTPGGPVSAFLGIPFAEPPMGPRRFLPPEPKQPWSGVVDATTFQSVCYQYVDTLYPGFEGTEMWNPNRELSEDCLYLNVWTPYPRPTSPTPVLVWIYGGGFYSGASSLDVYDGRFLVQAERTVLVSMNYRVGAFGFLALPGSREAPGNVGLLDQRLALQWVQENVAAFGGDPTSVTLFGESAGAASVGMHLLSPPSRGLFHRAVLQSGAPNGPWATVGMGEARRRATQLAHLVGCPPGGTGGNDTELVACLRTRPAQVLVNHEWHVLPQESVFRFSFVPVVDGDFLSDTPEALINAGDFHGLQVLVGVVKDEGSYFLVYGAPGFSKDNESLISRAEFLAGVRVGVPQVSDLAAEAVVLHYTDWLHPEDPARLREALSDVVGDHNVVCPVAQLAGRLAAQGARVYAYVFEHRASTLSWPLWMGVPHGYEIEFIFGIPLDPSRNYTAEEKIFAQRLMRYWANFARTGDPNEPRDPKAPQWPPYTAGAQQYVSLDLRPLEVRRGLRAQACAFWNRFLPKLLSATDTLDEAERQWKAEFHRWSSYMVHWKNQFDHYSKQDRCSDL
Method in brief: (§2)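 Human erythrocyte AChE (0.25 U/mL) with sample in 100 mM sodium phosphate pH 8.0, 10 min room temperature preincubation; started with DTNB (3.3 mM) and acetylthiocholine iodide (1 mM). Thiolate formation read at 412 nm, triplicate. IC50 as concentration for 50% inhibition; mode by Lineweaver–Burk plots over rising substrate and inhibitor, Ki by Dixon plot.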

Butyrylcholinesterase [3] = target: T1, Butyrylcholinesterase; assay: Mixed type inhibition of equine BChE using butyrylthiocholine iodide as substrate by Lineweaver-Burk double-reciprocal-plot and dixon plot analysis; method in brief: as §1
Acetylcholinesterase [4] = target: T2, Acetylcholinesterase; assay: Reversible inhibition of human erythrocyte AChE using assessed as acetylthiocholine iodide hydrolysis by spectrophotometry; settings: TDE = time-dependent effect
Method in brief: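 hAChE (0.25 U/mL) with 1 mM acetylthiocholine in 100 mM sodium phosphate pH 8.0 at 37 °C, read continuously by spectrophotometer for 300 s. Reversibility from initial velocity versus enzyme amount at several inhibitor levels. Enzyme preincubated with inhibitor 0–60 min in 10 min steps; residual velocity (v/v0) followed; progress curves at one inhibitor level fitted by nonlinear regression.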

Acetylcholinesterase [5] = target: T2, Acetylcholinesterase; assay: Mixed type inhibition of human erythrocyte AChE using acetylthiocholine iodide as substrate by Lineweaver-Burk double-reciprocal-plot and dixon plot analysis; method in brief: as §2
Acetylcholinesterase [6] = target: T2, Acetylcholinesterase; assay: Binding affinity to human erythrocyte AChE
Method in brief: (§3)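 hAChE at 5 U/mL in 100 mM sodium phosphate pH 8.0 titrated with successive inhibitor additions. Excitation 276 nm, emission 300–400 nm, slits 2.0 nm, at 18 and 37 °C; triplicate means. Affinity constant KA and n from log[(F0−F)/F] = logKA + n log[Q] for static quenching.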

Acetylcholinesterase [7] = target: T2, Acetylcholinesterase; assay: Binding affinity to human erythrocyte AChE assessed as fluorescence quenching by microplate reader; method in brief: as §3
Acetylcholinesterase [8] = target: T2, Acetylcholinesterase; assay: Ratio of eriodictyol IC50 to compound IC50 for human erythrocyte AChE

T1 sequence (Q9N1N9 whole entry): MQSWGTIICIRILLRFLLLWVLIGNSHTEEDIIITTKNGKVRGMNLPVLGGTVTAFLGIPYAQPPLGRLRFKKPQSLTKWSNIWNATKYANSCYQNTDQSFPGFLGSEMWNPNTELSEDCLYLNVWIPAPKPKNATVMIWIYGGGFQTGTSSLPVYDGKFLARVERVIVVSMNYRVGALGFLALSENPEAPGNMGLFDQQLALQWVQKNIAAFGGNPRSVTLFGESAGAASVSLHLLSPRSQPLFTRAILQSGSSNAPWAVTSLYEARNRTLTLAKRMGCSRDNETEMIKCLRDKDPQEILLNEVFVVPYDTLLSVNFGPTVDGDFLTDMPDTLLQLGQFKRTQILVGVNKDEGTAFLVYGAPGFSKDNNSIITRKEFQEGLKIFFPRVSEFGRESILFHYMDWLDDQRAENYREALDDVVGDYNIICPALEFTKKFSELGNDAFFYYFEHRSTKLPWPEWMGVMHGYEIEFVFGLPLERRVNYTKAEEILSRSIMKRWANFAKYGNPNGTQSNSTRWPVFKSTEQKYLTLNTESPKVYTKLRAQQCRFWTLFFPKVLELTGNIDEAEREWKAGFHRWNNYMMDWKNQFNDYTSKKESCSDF

SMILES: CNC(=O)Oc1ccc2c(c1)[C@]1(C)CCN(C)[C@@H]1N2C [PHYSOSTIGMINE]
- IC50 (Butyrylcholinesterase [1]): 3.7 µM

SMILES: COc1cc(C2CC(=O)c3c(cc(O)c(C/C=C(\C)CCC=C(C)C)c3O)O2)cc(OC)c1O (configuration not stated)
- IC50 (Acetylcholinesterase [2]): 316 µM
- Ki (Butyrylcholinesterase [3]): 75.2 µM
- IC50 (Butyrylcholinesterase [1]): 80 µM

SMILES: COc1cc([C@@H]2CC(=O)c3c(cc(O)c(C/C=C(\C)CCC=C(C)C)c3O)O2)ccc1O
- inhibition (Acetylcholinesterase [4]): tde
- IC50 (Acetylcholinesterase [2]): 109 µM
- inhibition (Acetylcholinesterase [2]): Dose-dependent effect
- Ki (Butyrylcholinesterase [3]): 23.6 µM
- Ki (Acetylcholinesterase [5]): 150 µM
- IC50 (Butyrylcholinesterase [1]): 24.5 µM

SMILES: CC(C)=CCC/C(C)=C/Cc1c(O)cc2c(c1O)C(=O)C[C@@H](c1ccc(O)c(O)c1)O2 [NYMPHAEOL A]
- inhibition (Acetylcholinesterase [4]): tde
- IC50 (Acetylcholinesterase [2]): 7.2 µM
- inhibition (Acetylcholinesterase [2]): Dose-dependent effect
- Ka (Acetylcholinesterase [6]): 5.49 ×10³ L/M
- KSV (Acetylcholinesterase [7]): 0.0577 ×10⁵ L/M
- Ki (Butyrylcholinesterase [3]): 1.2 µM
- Ki (Acetylcholinesterase [5]): 8.4 µM
- Ratio IC50 (Acetylcholinesterase [8]): 200
- IC50 (Butyrylcholinesterase [1]): 1.4 µM

SMILES: COc1c(O)cc(C2CC(=O)c3c(cc(O)c(C/C=C(\C)CCC=C(C)C)c3O)O2)cc1O (configuration not stated)
- inhibition (Acetylcholinesterase [4]): tde
- IC50 (Acetylcholinesterase [2]): 22.9 µM
- inhibition (Acetylcholinesterase [2]): Dose-dependent effect
- Ki (Butyrylcholinesterase [3]): 7.6 µM
- Ki (Acetylcholinesterase [5]): 30.1 µM
- IC50 (Butyrylcholinesterase [1]): 6.4 µM

SMILES: COc1cc([C@H]2Oc3cc(O)c(C/C=C(\C)CCC=C(C)C)c(O)c3C(=O)[C@@H]2O)ccc1O
- inhibition (Acetylcholinesterase [4]): tde
- IC50 (Acetylcholinesterase [2]): 48.5 µM
- inhibition (Acetylcholinesterase [2]): Dose-dependent effect
- Ki (Butyrylcholinesterase [3]): 18.2 µM
- Ki (Acetylcholinesterase [5]): 68.2 µM
- IC50 (Butyrylcholinesterase [1]): 11.2 µM

SMILES: COc1ccc([C@@H]2CC(=O)c3c(O)cc(O)cc3O2)cc1O [HESPERETIN]
- IC50 (Acetylcholinesterase [2]): 2480 µM
- IC50 (Butyrylcholinesterase [1]): 1770 µM

SMILES: COc1c(O)cc(C2Oc3cc(O)c(C/C=C(\C)CCC=C(C)C)c(O)c3C(=O)[C@@H]2O)cc1O (some centres not stated)
- inhibition (Acetylcholinesterase [4]): tde
- IC50 (Acetylcholinesterase [2]): 15.6 µM
- inhibition (Acetylcholinesterase [2]): Dose-dependent effect
- Ka (Acetylcholinesterase [6]): 4.54 ×10³ L/M
- KSV (Acetylcholinesterase [7]): 0.0369 ×10⁵ L/M
- Ki (Butyrylcholinesterase [3]): 4.5 µM
- Ki (Acetylcholinesterase [5]): 16.9 µM
- IC50 (Butyrylcholinesterase [1]): 3.8 µM

SMILES: O=C1C[C@@H](c2ccc(O)cc2)Oc2cc(O)cc(O)c21 [NARINGENIN]
- IC50 (Acetylcholinesterase [2]): 2040 µM
- IC50 (Butyrylcholinesterase [1]): 1490 µM

SMILES: O=C1C[C@@H](c2ccc(O)c(O)c2)Oc2cc(O)cc(O)c21 [ERIODICTYOL]
- IC50 (Acetylcholinesterase [2]): 1660 µM
- IC50 (Butyrylcholinesterase [1]): 1120 µM

SMILES: COc1ccc([C@H]2Oc3cc(O)c(C/C=C(\C)CCC=C(C)C)c(O)c3C(=O)[C@@H]2O)cc1O
- inhibition (Acetylcholinesterase [4]): tde
- IC50 (Acetylcholinesterase [2]): 31.9 µM
- inhibition (Acetylcholinesterase [2]): Dose-dependent effect
- Ka (Acetylcholinesterase [6]): 2.7 ×10³ L/M
- KSV (Acetylcholinesterase [7]): 0.0285 ×10⁵ L/M
- Ki (Butyrylcholinesterase [3]): 18.7 µM
- Ki (Acetylcholinesterase [5]): 34.3 µM
- IC50 (Butyrylcholinesterase [1]): 12.7 µM

SMILES: COc1ccc([C@@H]2CC(=O)c3c(cc(O)c(C/C=C(\C)CCC=C(C)C)c3O)O2)cc1O
- inhibition (Acetylcholinesterase [4]): tde
- IC50 (Acetylcholinesterase [2]): 92.4 µM
- inhibition (Acetylcholinesterase [2]): Dose-dependent effect
- Ka (Acetylcholinesterase [6]): 0.924 ×10³ L/M
- KSV (Acetylcholinesterase [7]): 0.0103 ×10⁵ L/M
- Ki (Butyrylcholinesterase [3]): 23.5 µM
- Ki (Acetylcholinesterase [5]): 94.5 µM
- IC50 (Butyrylcholinesterase [1]): 25.6 µM

SMILES: CC(C)=CCC/C(C)=C/Cc1c(O)cc2c(c1O)C(=O)C[C@@H](c1ccc(O)cc1)O2 [BONANNIONE A]
- inhibition (Acetylcholinesterase [4]): tde
- IC50 (Acetylcholinesterase [2]): 91.5 µM
- inhibition (Acetylcholinesterase [2]): Dose-dependent effect
- Ki (Butyrylcholinesterase [3]): 22.2 µM
- Ki (Acetylcholinesterase [5]): 120 µM
- IC50 (Butyrylcholinesterase [1]): 20.6 µM
